The source made the active and inactive calls. No cut-off for these calls is given here.
Assays:
Mammarenavirus lassaense [1] = assay: (§1) Inhibition of Lassa virus N-terminal His-tagged NP exonuclease domain (342 to 569 residues) expressed in Escherichia coli Tuner (DE3) using 3'-overhang 4-nucleotide stem-loop RNA preincubated for 10 mins followed by substrate addition measured after 60 mins by PAGE based […]
Outline: (§2)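 Purified NP exonuclease domain (2 μM), alone or with inhibitor, was incubated with 1 μM 5′-FAM-labelled RNA (20-nt ssRNA or stem-loop with 4-nt 3′ overhang). Buffer: 120 mM NaCl, 2 mM MgCl2, 20 mM Tris-HCl pH 7.0, ±10% DMSO, room temperature, 60 min. Products were run on 20% denaturing gels under UV. Cleavage was quantified across inhibitor concentrations to calculate IC50.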

Mammarenavirus lassaense [2] = assay: Inhibition of Lassa virus N-terminal His-tagged NP exonuclease domain (342 to 569 residues) expressed in Escherichia coli Tuner (DE3) using FAM-labeled 20-nucleotide ssRNA preincubated for 10 mins followed by substrate addition measured after 60 mins by PAGE based […]; outline: as §2
[3] = molecular target: T1, Ribonuclease T (Escherichia coli (strain K12)) (UniProt P30014); assay: (§3) Inhibition of 5'-[gamma-32P]ATP-labelled 11-nucleotide ssDNA binding to recombinant Escherichia coli K-12 N-terminal His-tagged RNase T expressed in Escherichia coli BL21-CodonPlus(DE3)-RIPL at 1 mM preincubated for 10 mins followed by substrate addition measured after 20 mins by TBE gel electrophoresis mobility shift assay
T1 sequence (whole entry): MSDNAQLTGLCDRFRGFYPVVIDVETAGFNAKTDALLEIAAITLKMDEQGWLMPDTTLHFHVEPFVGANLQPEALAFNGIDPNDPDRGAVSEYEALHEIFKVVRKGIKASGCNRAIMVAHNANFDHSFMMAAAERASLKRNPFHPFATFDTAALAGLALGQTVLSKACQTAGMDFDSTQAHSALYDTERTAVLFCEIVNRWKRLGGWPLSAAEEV
Outline: (§4)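 Gel-shift assay. Inhibitor was mixed with protein (CRN-4 or RNase T) for 10 min at room temperature, then 20 nM 5′-32P-labelled 11-nt substrate was added (RNA for CRN-4, DNA for RNase T). Buffer: 50 mM Tris-HCl pH 7.0, 120 mM NaCl, 10 mM EGTA, 40 mM EDTA, ±10% DMSO, 20 min at room temperature. Complexes were resolved on 20% TBE gels and read by phosphorimaging.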

[4] = molecular target: T2, 3'-5' exonuclease crn-4 (Caenorhabditis elegans) (UniProt Q10905); assay: (§5) Inhibition of GST-tagged Caenorhabditis elegans CRN-4 exonuclease activity expressed in Escherichia coli BL21 (DE3) pLysS preincubated for 10 mins followed by [gamma-32P]ATP labelled 11-nucleotide ssRNA substrate addition for 30 mins by PAGE based autoradiography
T2 sequence (whole entry): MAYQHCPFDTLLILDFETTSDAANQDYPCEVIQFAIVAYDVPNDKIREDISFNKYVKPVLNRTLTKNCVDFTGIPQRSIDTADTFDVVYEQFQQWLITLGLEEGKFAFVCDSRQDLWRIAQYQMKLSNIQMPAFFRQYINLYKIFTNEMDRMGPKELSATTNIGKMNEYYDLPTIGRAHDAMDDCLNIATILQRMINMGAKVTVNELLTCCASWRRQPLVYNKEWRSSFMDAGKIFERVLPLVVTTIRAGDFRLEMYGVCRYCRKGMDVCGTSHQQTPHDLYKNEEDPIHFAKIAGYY

[5] = molecular target: T2, 3'-5' exonuclease crn-4 (Caenorhabditis elegans); assay: (§6) Inhibition of 5'-[gamma-32P]ATP-labelled 11-nucleotide ssRNA binding to Caenorhabditis elegans GST-tagged CRN-4 expressed in Escherichia coli BL21 (DE3) pLysS at 1 mM preincubated for 10 mins followed by substrate addition measured after 20 mins by TBE gel electrophoresis mobility shift assay; outline: as §4
[6] = molecular target: T1, Ribonuclease T (Escherichia coli (strain K12)); assay: (§7) Inhibition of N-terminal His-tagged recombinant Escherichia coli K-12 RNase T exonuclease activity expressed in Escherichia coli BL21-CodonPlus(DE3)-RIPL preincubated for 10 mins followed by [gamma-32P]ATP labelled 11-nucleotide ssDNA substrate addition for 40 mins by PAGE based autoradiography
[7] = molecular target: Ribonuclease T (Escherichia coli (strain K12)) (UniProt P30014); assay: as §3; outline: as §4; remark: listed apart in the source
[8] = molecular target: 3'-5' exonuclease crn-4 (Caenorhabditis elegans) (UniProt Q10905); assay: as §5; remark: listed apart in the source
[9] = molecular target: 3'-5' exonuclease crn-4 (Caenorhabditis elegans) (UniProt Q10905); assay: as §6; outline: as §4; remark: listed apart in the source
[10] = molecular target: Ribonuclease T (Escherichia coli (strain K12)) (UniProt P30014); assay: as §7; remark: listed apart in the source
Geobacillus phage GBSV1 = assay: Inhibition of recombinant GST-fused Geobacillus phage GBSV1-NSN expressed in Escherichia coli BL21 (DE3) at 10 mM using RNA/DNA as substrate after 15 mins by spectrophotometry relative to control
[11] = as §1; set-up: species or system Mammarenavirus lassaense; outline: as §2

Compound	INH (Mammarenavirus lassaense [1])	INH (Mammarenavirus lassaense [2])	inhibition [3]	INH [4]	inhibition [5]	INH [6]	inhibition [7]	INH [8]	inhibition [9]	INH [10]	inhibition (Geobacillus phage GBSV1)	inhibition (Mammarenavirus lassaense [1])	IC50 [11]
O=C(O)c1cc(SSc2ccc([N+](=O)[O-])c(C(=O)O)c2)ccc1[N+](=O)[O-]	1 mM	1 mM	Active	0.1 mM	Active	0.1 mM	–	–	–	–	–	–	–
O=C(O)c1cc2cccc([N+](=O)[O-])c2[nH]1	1 mM	1 mM	–	> 1 mM	–	1 mM	–	–	–	–	–	–	–
p-Chloromercuribenzenesulfonate	1 mM	1 mM	–	–	–	–	Active	0.01 mM	Active	0.01 mM	–	–	–
O=C(N[C@H](CC1CCCCC1)C(=O)O)OCC1c2ccccc2-c2ccccc21	1 mM	1 mM	–	1 mM	Active	1 mM	–	–	–	–	–	–	–
O=C(O)c1ccc(Nc2nc(Cl)nc(Cl)n2)cc1-c1c2ccc(=O)cc-2oc2cc(O)ccc12	1 mM	1 mM	–	1 mM	–	1 mM	–	–	–	–	–	–	–
O=C(O)CC(O)(CC(=O)O)C(=O)O	1 mM	1 mM	–	> 1 mM	–	1 mM	–	–	–	–	40%	–	–
O=S(=O)(O)c1cc(O)c2c(O)c(/N=N/c3cccc4ccccc34)c(S(=O)(=O)O)cc2c1	0.1 mM	0.1 mM	–	0.01 mM	Active	0.1 mM	–	–	–	–	–	Dose-dependent effect	66.2 µM
O=C(O)C1=CC(=C(c2ccc(O)c(C(=O)O)c2)c2ccc(O)c(C(=O)O)c2)C=CC1=O [AURINTRICARBOXYLIC ACID]	0.01 mM	0.01 mM	Active	0.1 mM	Active	0.01 mM	–	–	–	–	–	Dose-dependent effect	6.8 µM

Source: ChEMBL document CHEMBL3853325, “Identification of Inhibitors for the DEDDh Family of Exonucleases and a Unique Inhibition Mechanism by Crystal Structure Analysis of CRN-4 Bound with 2-Morpholin-4-ylethanesulfonate (MES)” (J Med Chem, 2016)
